# Fewer inactive variants are shown than the library holds.
# B1: tRNA (parent)
# chain: GUUCCGUUGGCGUAAUGGUAACGCGUCUCCCUCCUAAGGAGAAGACUGCGGGUUCGAGUCCCGUACGGAACG
# Variants of: B1
# Test: yeast fitness relative to wild type (ratio to wild type); higher = fitter; tRNA-Arg(CCU), competitive growth, 37 C, YPD
# Summary of the method: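 The tRNA-Arg(CCU) gene variants were made by chemical synthesis with a 3% per-site mutation rate at 69 sites and inserted at the native genomic locus of Saccharomyces cerevisiae. After pooling, the strains were competed in YPD at 37°C for 24 hours in six parallel replicates. Gene amplicons from the start population and each end population were read by 100-nucleotide paired-end sequencing, and Darwinian fitness relative to wild type was taken from genotype frequency changes. Genotypes needed ≥ 100 starting reads, and estimates < 0.5 were set to 0.5.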
row,Variant,yeast fitness
1,GUUCCGUUGGCGUAAUGGUAACGCGUCUCCCCCCUAAGGAGAAGACUGUCGGUUCGAGUCCCGUACGGAACG,0.638
2,GUUCCGUUGGCGUAAUGGUAACGCGUCUCCCACCUAAGAAGAAGACUGCGGGUUCGAGUCCCAUACGGAACG,≤ 0.5
3,GUUCCGUUGGCGUAAUGGUAACGCGUCUCCCCCCUAAGGAGAAGACUGAGGGUUCGAGUCCCGUACGGAACG,0.692
4,GUUCCGUUGGCGUAAUGGUAACGCGUCUCCCCCCUAAGGAGAAGACUGGGGGUUCGAGUCCCGUACGGAACG,1.02
5,GUUCCGUUGGCGUAAUGGUAACGCGUCUCCCACCUAAGAAGAAGACUGCGGGUUCGAAUCAGGUACGGAACG,≤ 0.5
6,GUUCCGUUGGCGUAAUGGUAACGCGUCUCCCCCCUAUGGAGAAGACUGCGGAUUCGAGUCCCGUAAGGAACG,≤ 0.5
7,GUUCCGUUGGCGUAAUGGUAACGCGUCUCCCCCCUAAGGAGGAGACUGCGGGUUCGAGUCCCAUACGGAACG,0.556
8,GUUCCGUUGGCGUAAUGGUAACGCGUCUCCCCCUUAAGGAGAAGACUGCGGGAUCGAGUCCCGUAUGGAACG,≤ 0.5
9,GUUCCGUUGGCGUAAUGGUAACGCGUCUCCCCCCUUAGGAGAAGACUGCGGGUUCGAGUCGCGUACGGAACG,≤ 0.5
10,GUUCCGUUGGCGUAAUGGUAACGCGUCUCCCCCCUUAGGAGAAGACUGCGGGUUCGAGUCUCGUACGGAACG,≤ 0.5
11,GUUCCGUUGGCGUAAUGGUAACGCGUCUCCCCCUUAAGGAGAAGUCUGCGGGUUCGAGUCCCGUACGGAACG,0.662
12,GUUCCGUUGGCGUAAUGGUAACGCGUCUCCCCCCUAAGGGGAAGACUGGGGGUUCGAGUCCCGUACGGAACG,0.514
13,GUUCCGUUGGCGUAAUGGUAACGCGUCUCCCCCCUAAGGAGACGACUGCGGAUUUGAGUACCGUACGGAACG,≤ 0.5
14,GUUCCGUUGGCGUAAUGGUAACGCGUCUCCCCCCUAGGGAGAAGACUGCGGGUUAGAGUCCCGUUCGCAACG,0.575
15,GUUCCGUUGGCGUAAUGGUAACGCGUCUCCCCCCUAAGAAGAAGACUGCGGGUUCGAGUCCCGUACGGAACG,0.928
16,GUUCCGUUGGCGUAAUGGUAACGCGUCUCCCCCCUAAGUAGAAGACUGCGGGUUCGAGUCCCGUACGGAACG,0.911
17,GUUCCGUUGGCGUAAUGGUAACGCGUCUCCCCCCUAAGGUGAAGACUGCGGGUUCGAGUCCCGUACGGCACG,0.747
18,GUUCCGUUGGCGUAAUGGUAACGCGUCUCCCCCCUGAGGAGAAGACUGCGGGUUCGAGUCCCGUACGGAACG,0.861
19,GUUCCGUUGGCGUAAUGGUAACGCGUCUCCCACCUAACGAGAAGACAGCGGGUUCGAGUCCCGUACGGAACG,≤ 0.5

row,Variant,yeast fitness
1,GUUCCGUUGGCGUAAUGGUAACGCGUCUCCCACCUAAGGAGAAGACUGCGGGUUCGACUCCCGUACGGAACG,0.651
2,GUUCCGUUGGCGUAAUGGUAACGCGUCUCCCCCCUAAGGAGAAGUCUGCGGGUUCGAGUCCCGUACAGAACG,≤ 0.5
3,GUUCCGUUGGCGUAAUGGUAACGCGUCUCCCCCCUAAGGAGAAGACUGCGGGUUAGAGUCCCGUACGGAACG,0.632
4,GUUCCGUUGGCGUAAUGGUAACGCGUCUCCCCCCUAAGGAGAAGACUGCGGGUUUGAGUCCCGUACGGAACG,0.651
5,GUUCCGUUGGCGUAAUGGUAACGCGUCUCCCCCCUAAGGAGAAGAGUGCGGGUUCGAGCCCCCUACGCAACG,≤ 0.5
6,GUUCCGUUGGCGUAAUGGUAACGCGUCUCCCCCCUUAAGAGAAGACUGCAGGUUCGAGUCCCGUACGGAACG,0.584
7,GUUCCGUUGGCGUAAUGGUAACGCGUCUCCCCCCUAAGGUGAAGACUGCGGGUUCGAGUCCCGUACGGAACG,1.01
8,GUUCCGUUGGCGUAAUGGUAACGCGUCUCCCCCCUAAGGCGAAGACUGCGGGUUCGAGUCCCGUACGGAACG,0.986
9,GUUCCGUUGGCGUAAUGGUAACGCGUCUCCCCCCUAAGGUGAGGACUGCGGGUUCGAGUCCCGUACGGAACG,0.684
10,GUUCCGUUGGCGUAAUGGUAACGCGUCUCCCCCCUACGGAGAAGACUGCGGGUUCGUGUCCCGUACGGAACG,≤ 0.5
11,GUUCCGUUGGCGUAAUGGUAACGCGUCUCCCCCCUAAGGAGUAGACUGCGCGUUCGAGUCCCGUACGGAACG,0.533
12,GUUCCGUUGGCGUAAUGGUAACGCGUCUCCCCCCUAAGGAGAAGGCUGCGGGUUCGUGUCCCGUACGGAACG,≤ 0.5
13,GUUCCGUUGGCGUAAUGGUAACGCGUCUCCCCCCUAAGGAGACGACUGUGGGUUCGAGUCCCGUACGGAACG,0.648
14,GUUCCGUUGGCGUAAUGGUAACGCGUCUCCCCCCUAAGGAGAAGACUGCGGGUUCGAGUGCCGUACGGAACG,0.552
15,GUUCCGUUGGCGUAAUGGUAACGCGUCUCCCACCUAAGGAGAAGACUGCGGCUUUGAGUCUCGUAUGGAACG,≤ 0.5
16,GUUCCGUUGGCGUAAUGGUAACGCGUCUCCCCCCUAAGGAGAAGAAUGCGGGUUCGAGUCCCGUACGGAACG,0.88
17,GUUCCGUUGGCGUAAUGGUAACGCGUCUCCCCCCUAAGGAGAAGACUGCGGGUUCGAGUCCCGUAAGGAACG,0.702
18,GUUCCGUUGGCGUAAUGGUAACGCGUCUCCCCCCUAAGGAGAAGAGUGCGGCUUCGAGUCCCGUACGCAACG,≤ 0.5

# — the RNAGym collection of RNA variant scans (doi:10.1126/science.aae0568)
